# Experimental data as given in publication PMC3262149 (Angewandte Chemie (International Ed. in English), 2011).
# Square brackets hold non-standard residues; d marks the D form. Side chains are listed from the residue outwards. Peptide text beside a SMILES is read from it. * marks the point of attachment. X1 = O=C(CCS[C@@H]1O[C@H](CO)[C@H](O)[C@H](O)[C@H]1O)*; βGal = OC[C@H]1O[C@@H](*)[C@H](O)[C@@H](O)[C@H]1O; Mpa = O=C(O)CCS
# Key:
# [1] = target: T1, P. aeruginosa lectin LecA (Pseudomonas aeruginosa, UniProt Q05097); experiment: Hemagglutination inhibition assay; type: biochemical; conditions: relative to D-galactose
# T1 sequence (Q05097 1-122): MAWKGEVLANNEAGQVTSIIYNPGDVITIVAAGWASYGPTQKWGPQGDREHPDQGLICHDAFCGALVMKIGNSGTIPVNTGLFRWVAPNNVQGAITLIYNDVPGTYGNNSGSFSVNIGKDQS
# In short: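 Twofold serial dilutions of test compound were preincubated with LecA for 30 min at 4 °C. Rabbit erythrocytes (5 % solution in PBS) were then added and incubated 1 h at RT. MIC was taken as the highest dilution giving complete inhibition of hemagglutination.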
# [2] = target: T1, P. aeruginosa lectin LecA; experiment: Isothermal titration calorimetry; type: binding; conditions: for n′ (stoichiometry, number of occupied lectin galactose binding sites per dendrimer) / ΔH / −T ΔS / r.p./n = (Kd(D-galactose)/Kd(ligand))/n: ITC; for n′ (stoichiometry, number of occupied lectin galactose binding sites per dendrimer) / ΔH / −T ΔS: 0.1 M Tris base, pH 7.5, 25 mM CaCl2, 25 °C, average of two independent runs; for r.p./n = (Kd(D-galactose)/Kd(ligand))/n: relative to D-galactose, per galactose residue
SMILES,"r.p./n, relative potency per galactose residue = (MIC(D-galactose)/MIC(ligand))/n [1]",Kd [2] [nM],"n′ (stoichiometry, number of occupied lectin galactose binding sites per dendrimer) [2]",ΔH [2] [kcal/mol],−T ΔS [2] [kcal/mol],r.p./n = (Kd(D-galactose)/Kd(ligand))/n [2]
CC[C@H](C)[C@H](NC(=O)[C@H](CCCCN)NC(=O)[C@H](Cc1ccccc1)NC(=O)[C@H](CCCCNC(=O)[C@H](CC(C)C)NC(=O)[C@@H]1CCCN1C(=O)[C@H](CCCCN)NC(=O)CCS[C@@H]1O[C@H](CO)[C@H](O)[C@H](O)[C@H]1O)NC(=O)[C@H](CC(C)C)NC(=O)[C@@H]1CCCN1C(=O)[C@H](CCCCN)NC(=O)CCS[C@@H]1O[C@H](CO)[C@H](O)[C@H](O)[C@H]1O)C(N)=O [GalBG1] ([Mpa](βGal)KPLK([Leu-Pro-Lys-X1])FKI-NH2),2.5,2100 ± 1000,2.5±0.3,-8.3 ± 0.4,0.7 ± 0.4,20.5
O=C[C@H](O)[C@@H](O)[C@@H](O)[C@H](O)CO [D-galactose],,,1.1±0.1,-8.4 ± 0.1,2.3 ± 0.4,
"O=[N+]([O-])c1ccc(O[C@@H]2O[C@H](CO)[C@H](O)[C@H](O)[C@H]2O)cc1 [NPG, p-nitrophenyl-β-galactoside]",5.7,,0.9±0,-10.0 ± 0.1,3.4 ± 0.1,6.2
"CC(C)S[C@@H]1O[C@H](CO)[C@H](O)[C@H](O)[C@H]1O [IPTG, isopropyl-β-thiogalactoside]",2.8,,1.1±0.1,-8.9 ± 0.5,2.8 ± 0.5,2.7
